Our source for the GI50 and Activity values is ChEMBL document CHEMBL3098105, “7,7'-Diazaindirubin--a small molecule inhibitor of casein kinase 2 in vitro and in cells” (Bioorg Med Chem, 2014).

The subject of one assay is SF-295. Nature of the assay: Antiproliferative activity against human SF295 cells after 3 days by sulforhodamine B assay. In kind it is functional. The settings on record: SF-295, 72 h. In short, it runs like this:
(§1)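 Tested in the NCI 60 cell line panel. GI50 is the concentration giving 50% inhibition of cell growth, and values are the mean of two series of tests.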
A general note: In SRB staining, fixed cells bind dye roughly in proportion to their protein.

Assay [1] addresses Casein kinase II subunit alpha' (Homo sapiens) (UniProt P19784). Nature of the assay: Inhibition of human CK2a2 assessed as residual activity at 1 uM relative to control.
The subject of assay [2] is MCF7. Nature of the assay: Cell cycle arrest in human MCF7 cells assessed as accumulation at S phase at 0.5 uM after 24 hrs using propidium iodide staining by FACS analysis (reference value: 18.59%). The assay is classed as functional.
For assay [3], the target named is Ephrin type-A receptor 1 (Homo sapiens) (UniProt P21709). As to the kind of experiment: Inhibition of human EphA1 assessed as residual activity at 1 uM relative to control.
Chain of Ephrin type-A receptor 1 (Homo sapiens) (P21709 whole entry): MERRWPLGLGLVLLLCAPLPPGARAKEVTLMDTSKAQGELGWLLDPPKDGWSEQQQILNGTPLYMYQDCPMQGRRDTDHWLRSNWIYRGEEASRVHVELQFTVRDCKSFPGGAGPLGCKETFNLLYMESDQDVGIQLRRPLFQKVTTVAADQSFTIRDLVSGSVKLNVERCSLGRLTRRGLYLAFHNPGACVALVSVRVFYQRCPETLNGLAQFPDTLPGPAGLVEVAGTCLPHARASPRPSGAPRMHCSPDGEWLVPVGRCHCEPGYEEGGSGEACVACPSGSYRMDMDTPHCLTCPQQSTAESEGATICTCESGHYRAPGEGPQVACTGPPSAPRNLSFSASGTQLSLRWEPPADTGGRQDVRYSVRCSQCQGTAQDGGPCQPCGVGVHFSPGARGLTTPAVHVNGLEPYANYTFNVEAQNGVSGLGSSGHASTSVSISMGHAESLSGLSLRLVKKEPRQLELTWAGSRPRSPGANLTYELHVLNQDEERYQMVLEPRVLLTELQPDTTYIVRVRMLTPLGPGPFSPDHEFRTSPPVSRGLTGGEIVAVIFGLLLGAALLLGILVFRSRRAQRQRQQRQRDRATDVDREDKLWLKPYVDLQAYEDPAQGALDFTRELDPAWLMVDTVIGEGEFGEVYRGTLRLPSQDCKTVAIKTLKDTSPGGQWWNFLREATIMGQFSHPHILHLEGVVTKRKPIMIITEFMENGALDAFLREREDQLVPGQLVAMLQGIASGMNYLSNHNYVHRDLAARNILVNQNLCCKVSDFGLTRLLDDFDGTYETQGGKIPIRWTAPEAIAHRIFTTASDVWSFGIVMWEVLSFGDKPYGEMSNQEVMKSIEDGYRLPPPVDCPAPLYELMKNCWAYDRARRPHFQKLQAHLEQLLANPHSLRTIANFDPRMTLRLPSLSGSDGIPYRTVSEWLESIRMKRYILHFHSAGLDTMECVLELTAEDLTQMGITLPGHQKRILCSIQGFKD
In assay [4] the target is Calcium/calmodulin-dependent protein kinase type 1 (Homo sapiens) (UniProt Q14012). Nature of the assay: Inhibition of human CaMK1 assessed as residual activity at 1 uM relative to control.
Chain of Calcium/calmodulin-dependent protein kinase type 1 (Homo sapiens) (Q14012 whole entry, looked up): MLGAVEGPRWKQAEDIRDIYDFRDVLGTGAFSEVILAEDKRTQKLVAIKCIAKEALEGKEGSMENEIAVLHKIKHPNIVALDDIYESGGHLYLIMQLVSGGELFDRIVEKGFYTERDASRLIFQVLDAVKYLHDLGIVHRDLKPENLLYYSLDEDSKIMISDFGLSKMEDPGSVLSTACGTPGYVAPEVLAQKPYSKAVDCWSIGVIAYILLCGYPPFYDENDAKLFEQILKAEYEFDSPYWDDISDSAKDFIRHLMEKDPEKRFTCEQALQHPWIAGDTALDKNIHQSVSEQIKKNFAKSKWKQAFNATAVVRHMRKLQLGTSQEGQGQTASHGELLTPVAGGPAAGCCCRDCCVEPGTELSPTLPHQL
Another assay has as its system T47D. Nature of the assay: Antiproliferative activity against human T47D cells after 3 days by sulforhodamine B assay. The settings on record: 72 h. In kind it is functional.
In assay [5] the target is Ephrin type-B receptor 1 (Homo sapiens) (UniProt P54762). As to the kind of experiment: Inhibition of human EphB1 assessed as residual activity at 1 uM relative to control.
Chain of Ephrin type-B receptor 1 (Homo sapiens) (P54762 whole entry): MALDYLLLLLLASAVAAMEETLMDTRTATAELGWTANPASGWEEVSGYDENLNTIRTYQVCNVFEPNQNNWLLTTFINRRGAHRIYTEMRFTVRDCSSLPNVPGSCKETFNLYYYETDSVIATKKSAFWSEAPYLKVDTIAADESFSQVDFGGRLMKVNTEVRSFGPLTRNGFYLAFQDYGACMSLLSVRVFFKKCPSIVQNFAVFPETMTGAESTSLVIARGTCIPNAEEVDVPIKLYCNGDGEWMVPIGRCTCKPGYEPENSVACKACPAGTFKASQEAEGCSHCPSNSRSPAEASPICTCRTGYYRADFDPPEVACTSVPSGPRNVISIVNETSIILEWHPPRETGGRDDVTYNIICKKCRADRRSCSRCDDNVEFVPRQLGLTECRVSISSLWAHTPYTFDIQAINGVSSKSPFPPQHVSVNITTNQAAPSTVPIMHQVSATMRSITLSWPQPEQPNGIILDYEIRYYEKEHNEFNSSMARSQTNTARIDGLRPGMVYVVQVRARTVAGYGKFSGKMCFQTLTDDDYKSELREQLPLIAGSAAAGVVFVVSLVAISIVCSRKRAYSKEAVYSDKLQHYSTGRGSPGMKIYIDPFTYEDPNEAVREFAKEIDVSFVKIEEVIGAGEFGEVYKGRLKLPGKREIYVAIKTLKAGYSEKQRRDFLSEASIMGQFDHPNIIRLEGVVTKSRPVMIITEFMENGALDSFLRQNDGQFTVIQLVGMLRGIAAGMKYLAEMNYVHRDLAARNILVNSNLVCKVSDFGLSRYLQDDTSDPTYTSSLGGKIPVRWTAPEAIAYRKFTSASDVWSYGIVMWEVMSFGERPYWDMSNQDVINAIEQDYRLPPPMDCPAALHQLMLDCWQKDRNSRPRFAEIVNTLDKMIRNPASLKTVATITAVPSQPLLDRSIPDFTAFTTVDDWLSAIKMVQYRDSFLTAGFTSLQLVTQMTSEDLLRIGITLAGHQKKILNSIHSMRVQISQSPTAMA
The target in assay [6] is T1, Muscle, skeletal receptor tyrosine-protein kinase (Homo sapiens) (UniProt O15146).
T1 sequence (whole entry): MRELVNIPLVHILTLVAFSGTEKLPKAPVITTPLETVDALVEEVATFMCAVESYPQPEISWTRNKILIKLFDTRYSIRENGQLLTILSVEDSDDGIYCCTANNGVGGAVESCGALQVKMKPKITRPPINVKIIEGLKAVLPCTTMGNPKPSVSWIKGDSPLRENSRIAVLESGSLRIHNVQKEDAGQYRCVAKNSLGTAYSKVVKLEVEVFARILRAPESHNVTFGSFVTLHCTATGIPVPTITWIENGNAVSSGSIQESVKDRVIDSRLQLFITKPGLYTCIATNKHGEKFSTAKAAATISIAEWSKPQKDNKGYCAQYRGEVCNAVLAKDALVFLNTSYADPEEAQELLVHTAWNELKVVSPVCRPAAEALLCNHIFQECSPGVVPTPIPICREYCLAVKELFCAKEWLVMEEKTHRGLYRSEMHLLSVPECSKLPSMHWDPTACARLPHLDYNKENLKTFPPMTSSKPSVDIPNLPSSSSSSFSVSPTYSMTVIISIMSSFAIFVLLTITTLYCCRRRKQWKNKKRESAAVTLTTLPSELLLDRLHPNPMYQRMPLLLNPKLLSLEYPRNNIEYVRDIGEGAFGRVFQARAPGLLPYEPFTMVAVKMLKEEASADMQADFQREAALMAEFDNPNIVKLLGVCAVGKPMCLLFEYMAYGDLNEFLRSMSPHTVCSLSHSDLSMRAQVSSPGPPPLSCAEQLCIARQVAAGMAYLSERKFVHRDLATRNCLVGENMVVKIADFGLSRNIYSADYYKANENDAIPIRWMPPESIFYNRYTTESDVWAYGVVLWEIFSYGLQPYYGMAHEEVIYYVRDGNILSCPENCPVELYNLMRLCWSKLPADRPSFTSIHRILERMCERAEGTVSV
Nature of the assay: Inhibition of MUSK (unknown origin) assessed as residual activity at 1 uM relative to control.

Another assay deals with SNB-75. Nature of the assay: Antiproliferative activity against human SNB75 cells after 3 days by sulforhodamine B assay. The assay is classed as functional. The settings on record: SNB-75, 72 h.
In assay [7] the target is Serine/threonine-protein kinase Sgk3 (Homo sapiens) (UniProt Q96BR1). As to the kind of experiment: Inhibition of human SGK3 assessed as residual activity at 1 uM relative to control.
Another assay deals with MOLT-4. Nature of the assay: Antiproliferative activity against human MOLT4 cells after 3 days by sulforhodamine B assay. The assay is classed as functional. The conditions noted are these: MOLT-4, 72 h. In short, it runs like this: as §1
For assay [8], the target named is Fibroblast growth factor receptor 2 (Homo sapiens) (UniProt P21802). As to the kind of experiment: Inhibition of human FGFR2 assessed as residual activity at 1 uM relative to control.
Chain of Fibroblast growth factor receptor 2 (Homo sapiens) (P21802 22-821 limits assumed): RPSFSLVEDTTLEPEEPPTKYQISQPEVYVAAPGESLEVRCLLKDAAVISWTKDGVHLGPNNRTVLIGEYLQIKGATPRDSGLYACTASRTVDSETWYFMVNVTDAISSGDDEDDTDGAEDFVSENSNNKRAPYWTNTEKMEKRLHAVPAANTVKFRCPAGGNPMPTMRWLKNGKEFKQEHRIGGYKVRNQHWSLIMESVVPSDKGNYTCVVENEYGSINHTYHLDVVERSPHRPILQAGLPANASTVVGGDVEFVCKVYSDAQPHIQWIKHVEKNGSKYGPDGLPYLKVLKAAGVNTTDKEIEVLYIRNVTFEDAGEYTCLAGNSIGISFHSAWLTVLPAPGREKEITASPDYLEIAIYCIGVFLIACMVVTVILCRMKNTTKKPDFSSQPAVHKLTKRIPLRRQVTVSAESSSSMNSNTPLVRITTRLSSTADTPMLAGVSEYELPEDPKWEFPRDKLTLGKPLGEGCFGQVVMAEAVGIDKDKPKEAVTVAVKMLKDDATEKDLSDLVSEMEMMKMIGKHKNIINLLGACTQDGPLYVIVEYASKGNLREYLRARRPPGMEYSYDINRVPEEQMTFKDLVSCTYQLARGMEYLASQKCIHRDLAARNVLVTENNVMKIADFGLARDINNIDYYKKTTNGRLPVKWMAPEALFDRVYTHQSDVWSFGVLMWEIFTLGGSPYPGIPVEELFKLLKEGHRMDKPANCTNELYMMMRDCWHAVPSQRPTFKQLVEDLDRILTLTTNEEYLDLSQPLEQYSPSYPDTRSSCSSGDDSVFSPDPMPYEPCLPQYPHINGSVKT
The subject of another assay is TK-10. Nature of the assay: Antiproliferative activity against human TK10 cells after 3 days by sulforhodamine B assay. The assay is classed as functional. The conditions noted are these: TK-10, 72 h.
For assay [9], the target named is Casein kinase I isoform delta (Homo sapiens) (UniProt P48730). Nature of the assay: Inhibition of human CK1d assessed as residual activity at 1 uM relative to control.
The target in assay [10] is T2, Serine/threonine-protein kinase Chk1 (Homo sapiens) (UniProt O14757).
T2 sequence (whole entry): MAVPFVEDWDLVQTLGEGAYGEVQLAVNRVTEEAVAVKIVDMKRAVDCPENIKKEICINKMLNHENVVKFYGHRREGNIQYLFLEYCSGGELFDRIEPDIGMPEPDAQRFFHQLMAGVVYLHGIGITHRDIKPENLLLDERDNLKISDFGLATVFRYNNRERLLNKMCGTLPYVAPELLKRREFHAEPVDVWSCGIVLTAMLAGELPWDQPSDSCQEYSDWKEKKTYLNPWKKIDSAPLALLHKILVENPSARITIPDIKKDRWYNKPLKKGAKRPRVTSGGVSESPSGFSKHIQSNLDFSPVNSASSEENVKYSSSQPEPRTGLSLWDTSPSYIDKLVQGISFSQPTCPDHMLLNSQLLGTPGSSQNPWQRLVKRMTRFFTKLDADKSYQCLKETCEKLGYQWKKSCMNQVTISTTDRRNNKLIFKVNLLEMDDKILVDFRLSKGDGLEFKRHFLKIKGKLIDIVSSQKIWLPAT
Nature of the assay: Inhibition of CHK1 (unknown origin) assessed as residual activity at 1 uM relative to control.

Assay [11] addresses Protein kinase C epsilon type (Homo sapiens) (UniProt Q02156). Nature of the assay: Inhibition of human PKCepsilon assessed as residual activity at 1 uM relative to control.
The target of assay [12] is Proto-oncogene tyrosine-protein kinase ROS (Homo sapiens) (UniProt P08922). Nature of the assay: Inhibition of human Ros assessed as residual activity at 1 uM relative to control.
Assay [13] has as its target Protein-tyrosine kinase 6 (Homo sapiens) (UniProt Q13882). As to the kind of experiment: Inhibition of human BRK assessed as residual activity at 1 uM relative to control.
Assay [14] has as its target Glycogen synthase kinase-3 beta (Homo sapiens) (UniProt P49841). As to the kind of experiment: Inhibition of human GSK3beta assessed as residual activity at 1 uM relative to control.
Assay [15] addresses Serine/threonine-protein kinase MARK1 (Homo sapiens) (UniProt Q9P0L2). As to the kind of experiment: Inhibition of human MARK1 assessed as residual activity at 1 uM relative to control.
Assay [16] concerns the target MAP kinase-activated protein kinase 3 (Homo sapiens) (UniProt Q16644). Nature of the assay: Inhibition of human MAPKAP-K3 assessed as residual activity at 1 uM relative to control.
The test system of assay [17] is MCF7. As to the kind of experiment: Cell cycle arrest in human MCF7 cells assessed as accumulation at S phase at 0.25 uM after 24 hrs using propidium iodide staining by FACS analysis (reference value: 18.59%). In kind it is functional. In general terms: In flow cytometry, cells or beads pass a laser one at a time.
The next assay has as its system COLO 205. Nature of the assay: Antiproliferative activity against human COLO205 cells after 3 days by sulforhodamine B assay. The assay is classed as functional. The conditions noted are these: COLO 205, 72 h. In outline:
as §1

Chain of Casein kinase II subunit alpha' (Homo sapiens) (P19784 whole entry, looked up): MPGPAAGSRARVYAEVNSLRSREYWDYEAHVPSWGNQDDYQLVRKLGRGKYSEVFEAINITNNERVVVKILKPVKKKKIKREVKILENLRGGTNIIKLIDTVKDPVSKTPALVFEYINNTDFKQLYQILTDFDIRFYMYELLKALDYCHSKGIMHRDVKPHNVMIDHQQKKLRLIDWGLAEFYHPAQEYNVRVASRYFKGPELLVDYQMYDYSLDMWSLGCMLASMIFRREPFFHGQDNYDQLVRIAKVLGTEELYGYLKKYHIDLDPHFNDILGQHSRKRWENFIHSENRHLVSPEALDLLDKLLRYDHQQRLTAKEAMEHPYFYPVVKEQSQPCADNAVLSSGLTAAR
Chain of Serine/threonine-protein kinase MARK1 (Homo sapiens) (Q9P0L2 whole entry, looked up): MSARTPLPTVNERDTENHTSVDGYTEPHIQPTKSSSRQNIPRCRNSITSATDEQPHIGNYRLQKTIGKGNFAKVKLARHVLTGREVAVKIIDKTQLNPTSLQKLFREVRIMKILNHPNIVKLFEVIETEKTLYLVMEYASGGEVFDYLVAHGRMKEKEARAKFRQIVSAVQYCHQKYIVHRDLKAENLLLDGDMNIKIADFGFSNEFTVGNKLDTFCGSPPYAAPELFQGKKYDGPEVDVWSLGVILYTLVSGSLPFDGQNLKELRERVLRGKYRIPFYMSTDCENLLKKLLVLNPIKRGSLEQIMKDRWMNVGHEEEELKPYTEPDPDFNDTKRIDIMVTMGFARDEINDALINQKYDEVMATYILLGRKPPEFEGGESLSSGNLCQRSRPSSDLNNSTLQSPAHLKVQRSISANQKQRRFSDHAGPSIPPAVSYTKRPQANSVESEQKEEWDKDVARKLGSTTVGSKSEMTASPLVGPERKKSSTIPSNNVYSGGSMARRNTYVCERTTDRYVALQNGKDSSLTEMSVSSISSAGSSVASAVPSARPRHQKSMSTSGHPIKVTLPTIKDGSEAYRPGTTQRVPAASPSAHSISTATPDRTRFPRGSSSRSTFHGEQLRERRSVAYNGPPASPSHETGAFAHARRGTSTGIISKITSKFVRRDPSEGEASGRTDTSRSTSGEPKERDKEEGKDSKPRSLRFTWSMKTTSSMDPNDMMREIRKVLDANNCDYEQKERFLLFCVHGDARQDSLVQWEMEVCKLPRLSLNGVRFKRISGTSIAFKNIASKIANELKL
Chain of Glycogen synthase kinase-3 beta (Homo sapiens) (P49841 whole entry, looked up): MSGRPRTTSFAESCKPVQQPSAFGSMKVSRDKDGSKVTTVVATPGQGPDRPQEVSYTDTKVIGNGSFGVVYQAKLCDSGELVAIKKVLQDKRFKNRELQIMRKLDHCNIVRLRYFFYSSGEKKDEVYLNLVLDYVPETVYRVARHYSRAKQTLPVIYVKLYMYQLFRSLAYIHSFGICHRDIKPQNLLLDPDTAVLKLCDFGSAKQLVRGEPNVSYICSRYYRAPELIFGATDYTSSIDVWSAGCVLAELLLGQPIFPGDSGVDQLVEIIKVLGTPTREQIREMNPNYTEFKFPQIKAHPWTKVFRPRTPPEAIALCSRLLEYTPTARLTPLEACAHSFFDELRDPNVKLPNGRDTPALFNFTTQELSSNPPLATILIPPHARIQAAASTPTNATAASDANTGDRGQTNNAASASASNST

Turning to `O=C1Nc2ncccc2/C1=C1/Nc2ncccc2C1=O`, the GI50 (as a rule, the concentration that inhibits growth by half) was determined as 0.257 µM with SF-295; 1.77 µM in the assay on T47D; 1.58 µM in the assay with SNB-75; 3.32 µM with MOLT-4; 2.27 µM with TK-10; 0.372 µM in the assay with COLO 205. Also, the Activity in assay [1] turned out to be 28%; in the assay on MCF7 [2], 17.48%; in assay [3], 111%; in assay [4] it was 120%; in [5], 114%; in assay [6] it was 95%. Besides, the Activity in assay [7] stood at 113%; in assay [8], 125%; in assay [9], 68%; in assay [10] it was 99%; in assay [11], 87%; in assay [12], 102%. Further, the Activity in assay [13] was 102%; in assay [14], 63%; in assay [15], 107%; in assay [16], 98%; with MCF7 [17], 18.57%.
